Published values from different studies.
Compare with care: the assays were run in different laboratories.
NPY1R: Neuropeptide Y receptor type 1 (NPY1R, Homo sapiens, UniProt P25929)
AVPR2: Vasopressin V2 receptor (AVPR2, Homo sapiens, UniProt P30518)
MTOR: Serine/threonine-protein kinase mTOR (MTOR, Homo sapiens, UniProt P42345)
Transmembrane protease serine 6: Transmembrane protease serine 6 (Homo sapiens, UniProt Q8IU80)

Clc1ccc2c(C3CCN(CCc4c[nH]c5ccccc45)CC3)c[nH]c2c1
inhibition (Neuronal acetylcholine receptor; alpha4/beta2 (Homo sapiens, UniProt P17787+P43681); ligand displacement; radioligand; 10 µM): 3%

CC(C)Cn1cnc2c(N)nc3ccccc3c21
inhibition (NPY1R; ligand displacement; radioligand; 10 µM): 13%

COc1ccc(S(=O)(=O)N2CCCCC2)cc1C
inhibition (NPY1R; ligand displacement; radioligand; 10 µM): < 30%

c1ccc(C(NCCNC(c2ccccc2)c2ccccc2)c2ccccc2)cc1
inhibition (AVPR2; cell-free assay; 10 µM): 29%

COCc1c(-c2cc3cc(C)cc(OC)c3s2)c2c(N)ncnn2c1CN1CCNC(=O)C1
inhibition (Type-1 angiotensin II receptor (AGTR1, Homo sapiens, UniProt P30556); ligand displacement; radioligand; 10 µM): 9%

O=C(Nc1cccnn1)N1CCN([C@@H]2CCOc3cc(C(F)(F)F)ccc32)CC1
inhibition (Beta-secretase 1 (BACE1, Homo sapiens, UniProt P56817); enzyme activity; inhibitor; 20 µM): 3%

C#Cc1n[nH]c2c(-c3cn(C(C)c4ccccn4)c(=O)[nH]c3=O)cc(F)cc12 (stereo not shown)
inhibition (MTOR; enzyme activity; inhibitor; 1 µM): -1.6%

CCN(CC)CCCC[C@H](NC(=O)[C@H](CC(C)C)NC(=O)[C@H](C)NC(=O)[C@H](Cc1ccccc1)NC(=O)c1ccc(C(C)(C)C)cc1)C(=O)N[C@@H](CO)C(=O)OC
inhibition (NPY1R; ligand displacement; radioligand; 10 µM): -20%

C[C@@H]1CCCN1CCCCOc1ccc2occc(=O)c2c1
inhibition (Transmembrane protease serine 6; enzyme activity; inhibitor; fluorescence; 10 µM): 10%

Cn1cc(-c2cccc(N3CCc4c(sc5c4CC(C)(C)C5)C3=O)c2CO)cc(Nc2ccncn2)c1=O
inhibition (Protein kinase C delta type (PRKCD, Homo sapiens, UniProt Q05655); enzyme activity; inhibitor; 1 µM): 1%

C#Cc1n[nH]c2c(-c3cn([C@@H](C)c4ccccc4)c(=O)[nH]c3=O)cc(F)cc12
inhibition (MTOR; enzyme activity; inhibitor; 0.1 µM): 6.8%

CN(CCN1CCC(OC(=O)Nc2ccccc2-c2ccccc2)CC1)C(=O)c1ccc(CN2CCC(C(N)=O)CC2)cc1
inhibition (AVPR2; ligand displacement; radioligand; 1 µM): -7%

Cn1cc(-c2cc(F)cc(N3CCn4c(cc5c4CCCC5)C3=O)c2CO)cc(Nc2ccc(N3CCN(C4COC4)CC3)cn2)c1=O
inhibition (MTOR; enzyme activity; inhibitor; 0.1 µM): 2%

CC(C)C[C@H](NC(=O)[C@H](Cc1ccccc1)NC(=O)c1cnccn1)B(O)O
inhibition (Neutrophil elastase (ELANE, Homo sapiens, UniProt P08246); enzyme activity; inhibitor; 33 µM): 36.1%

COCCN(CCOC)C(=O)[C@@]12C[C@@H]1[C@@H](n1cnc3c(NC(C4CC4)C4CC4)nc(Cl)nc31)[C@H](O)[C@@H]2O
inhibition (Adenosine receptor A3 (ADORA3, Homo sapiens, UniProt P0DMS8); ligand displacement; radioligand; 10 µM): 30%

C[C@H](C(=O)N[C@H]1COc2ccccc2[C@@H]1S(C)(=O)=O)c1ccc(F)cc1
inhibition (AVPR2; cell-free assay; 10 µM): 3%

CN1CCN(CCCOc2ccc3occc(=O)c3c2)CC1
inhibition (Transmembrane protease serine 6; enzyme activity; inhibitor; fluorescence; 10 µM): 5%

CC(C)C(CC(=O)NO)N=[N+]=[N-] (stereo not shown)
inhibition (Endoplasmic reticulum aminopeptidase 2 (ERAP2, Homo sapiens, UniProt Q6P179); enzyme activity; inhibitor; fluorescence; 300 µM): 5%

Cc1ccc2nc(N3C(=O)C(O)=C(C(=O)OC(C)(C)C)C3c3ccc(-c4ccc(Cl)cc4)o3)sc2c1 (stereo not shown)
inhibition (UDP-N-acetylenolpyruvoylglucosamine reductase (murB, Escherichia coli K-12, UniProt P08373); enzyme activity; inhibitor; 20 µM): 46%
